# Assay results pooled from the literature.
# Each line is one published result; the experiments were not run side by side.
# JAK2 JH1: Tyrosine-protein kinase JAK2, JH1 (JAK2, Homo sapiens, UniProt O60674)
# JAK2: Tyrosine-protein kinase JAK2 (JAK2, Homo sapiens, UniProt O60674)
Compound,target,assay,conditions,quantity,result
N#CC1(c2ccccn2)CCN(Cc2cc(C(=O)O)c(=O)n3ccccc23)CC1,JAK2 JH1,"cell-free assay, competition with immobilised ligand",1 µM,remaining binding,96%
Cn1cc(-c2cc(F)cc(N3CCn4c(cc5c4CCCC5)C3=O)c2CO)cc(Nc2ccc(N3CCN(C4COC4)CC3)cn2)c1=O,JAK2,"enzyme activity, inhibitor",0.1 µM,inhibition,8%
C#Cc1n[nH]c2c(-c3cn(C(C)c4ccccn4)c(=O)[nH]c3=O)cc(F)cc12 (stereo not drawn),JAK2,"enzyme activity, inhibitor",1 µM,inhibition,-4.2%
Cn1cc(-c2cccc(N3CCc4c(sc5c4CC(C)(C)C5)C3=O)c2CO)cc(Nc2ccncn2)c1=O,JAK2,"enzyme activity, inhibitor",1 µM,inhibition,-5%
Cn1cncc1[C@](O)(COc1ccc(C#N)cc1-c1ccc(OC(F)(F)F)cc1)c1ccc(C#N)cc1,JAK2 JH1,"cell-free assay, competition with immobilised ligand",1 µM,remaining binding,91%
O=c1[nH]c2ccccc2n1C1CCN(Cc2ccc(-c3[nH]c4cc5ncnc5cc4nc3-c3ccccc3)cc2)CC1,JAK2,cell-free assay,0.5 µM,remaining signal,104%
COc1ncccc1-c1cnn2ccc(N3CCN(C(=O)OC(C)C)CC3)nc12,JAK2,"binding, competition with immobilised ligand",1 µM,remaining binding,89%
Nc1ncc(-c2nc(N3CCOCC3)nc(N3CCOCC3)n2)c(C(F)F)n1,JAK2 JH1,"binding, competition with immobilised ligand",10 µM,remaining binding,65%
CC(C)(C)c1cc(C=C(C#N)C#N)cc(Br)c1O,JAK2,"enzyme activity, inhibitor",0.5 µM,remaining activity,107%
